Test results from ChEMBL document CHEMBL3400013, “Synthesis and biological activity evaluation of hydrazone derivatives based on a Tröger's base skeleton” (Bioorg Med Chem, 2015).
The source made the active and inactive calls. The rule behind the calls is not given here.

Key:
[1] = tested on: CCRF-CEM; assay: Cell cycle arrest in human CCRF-CEM cells assessed as accumulation at G2/M phase at IC50 after 24 hrs by propidium iodide staining-based flow cytometry; assay type: functional
Method in brief: (§1)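 Cells were then fixed in 70% ethanol, washed in hypotonic citrate buffer, treated with RNase (50 µg/mL) and stained with propidium iodide. Flow cytometry used a 488 nm laser. Apoptosis was scored as the percentage of particles with propidium content below G0/G1.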

[2] = tested on: BJ; assay: Selectivity index, ratio of IC50 for human BJ cells to IC50 for human CCRF-CEM cells; assay type: functional; settings: pooled result: one value given for 2 cell lines, strains, targets or settings
[3] = tested on: Staphylococcus aureus; assay: Antimicrobial activity against methicillin-resistant Staphylococcus aureus MRSA 4591 up to 200 uM after 24 to 48 hrs by broth microdilution method; assay type: functional, organism-based
[4] = Metal chelating activity of the compound assessed as formation of Zn2+ complex by UV-vis spectrometry; assay type: physicochemical
[5] = tested on: Staphylococcus aureus; assay: Antimicrobial activity against Staphylococcus aureus CCM 3953 up to 200 uM after 24 to 48 hrs by broth microdilution method; assay type: functional, organism-based
[6] = tested on: A549; assay: Cytostatic activity against human A549 cells after 72 hrs by MTT assay; assay type: functional, cell-based; settings: A549, 72 h
Method in brief: (§2)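 Cells were seeded at 25,000–30,000 per well and pre-incubated for 24 h at 37°C in 5% CO2. Four-fold compound dilutions were added in duplicate and incubated for 72 h. MTT was added for 1–4 h, and formazan was dissolved in 10% aq SDS (pH 5.5) overnight at 37°C. OD was read at 540 nm. IC50 came from dose-response curves, mean ± SD of eight independent experiments.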

[7] = Metal chelating activity of the compound assessed as formation of Mn2+ complex by UV-vis spectrometry; assay type: physicochemical
[8] = tested on: CCRF-CEM; assay: Cell cycle arrest in human CCRF-CEM cells assessed as accumulation at S phase at 5 times IC50 after 24 hrs by propidium iodide staining-based flow cytometry; assay type: functional; method in brief: as §1
[9] = tested on: CCRF-CEM; assay: Cell cycle arrest in human CCRF-CEM cells assessed as accumulation at G0/G1 phase at IC50 after 24 hrs by propidium iodide staining-based flow cytometry; assay type: functional; method in brief: as §1
[10] = tested on: Nucleic Acid; assay: Binding affinity to DNA (unknown origin) assessed as DNA intercalation by UV-visible spectrophotometry in presence of Ni2+; assay type: nucleic-acid assay
[11] = tested on: K562; assay: Cytostatic activity against human K562 cells after 72 hrs by MTT assay; assay type: functional, cell-based; settings: K562, 72 h; method in brief: as §2
[12] = tested on: Escherichia coli; assay: Antimicrobial activity against Escherichia coli CCM 3954 up to 200 uM after 24 to 48 hrs by broth microdilution method; assay type: functional, organism-based
[13] = tested on: CCRF-CEM; assay: Cell cycle arrest in human CCRF-CEM cells assessed as accumulation at S phase at IC50 after 24 hrs by propidium iodide staining-based flow cytometry; assay type: functional; method in brief: as §1
[14] = tested on: Nucleic Acid; assay: Binding affinity to DNA (unknown origin) assessed as DNA intercalation by UV-visible spectrophotometry; assay type: nucleic-acid assay
[15] = tested on: K562; assay: Selectivity index, ratio of IC50 for human MRC5 cells to IC50 for human K562 cells; assay type: functional
[16] = tested on: CCRF-CEM; assay: Induction of apoptosis in human CCRF-CEM cells assessed as inhibition of RNA synthesis at 5 times IC50 after 24 hrs by propidium iodide/BrU staining by flow cytometry; assay type: functional; design: scale not given: the % may be the effect or the level left
[17] = Metal chelating activity of the compound assessed as formation of Cu2+ complex by UV-vis spectrometry; assay type: physicochemical
[18] = Cytostatic activity against human HCT116 cells after 72 hrs by MTT assay; assay type: functional, cell-based; settings: HCT-116, 72 h; method in brief: as §2
[19] = tested on: Staphylococcus haemolyticus; assay: Antimicrobial activity against methicillin-resistant Staphylococcus haemolyticus A1/16568 up to 200 uM after 24 to 48 hrs by broth microdilution method; assay type: functional, organism-based
[20] = tested on: Nucleic Acid; assay: Binding affinity to DNA (unknown origin) assessed as DNA intercalation by UV-visible spectrophotometry in presence of Co2+; assay type: nucleic-acid assay
[21] = tested on: Nucleic Acid; assay: Binding affinity to DNA (unknown origin) assessed as DNA intercalation by UV-visible spectrophotometry in presence of Cu2+; assay type: nucleic-acid assay
[22] = tested on: CEM-DNR; assay: Selectivity index, ratio of IC50 for human MRC5 cells to IC50 for human CEM-DNR cells; assay type: functional
[23] = tested on: HCT-116; assay: Selectivity index, ratio of IC50 for human MRC5 cells to IC50 for human HCT116 cells; assay type: functional
[24] = Metal chelating activity of the compound assessed as formation of Co2+ complex by UV-vis spectrometry; assay type: physicochemical
[25] = tested on: BJ; assay: Selectivity index, ratio of IC50 for human BJ cells to IC50 for human K562-TAX cells; assay type: functional
[26] = tested on: Pichia kudriavzevii; assay: Antifungal activity against Candida crusei up to 200 uM after 24 to 48 hrs by broth microdilution method; assay type: functional, organism-based
[27] = tested on: BJ; assay: Selectivity index, ratio of IC50 for human BJ cells to IC50 for human p53-/- HCT116 cells; assay type: functional
[28] = Metal chelating activity of the compound assessed as formation of Mg2+ complex by UV-vis spectrometry; assay type: physicochemical
[29] = tested on: CCRF-CEM; assay: Cell cycle arrest in human CCRF-CEM cells assessed as accumulation at G2/M phase at 5 times IC50 after 24 hrs by propidium iodide staining-based flow cytometry; assay type: functional; method in brief: as §1
[30] = tested on: CCRF-CEM; assay: Cell cycle arrest in human CCRF-CEM cells assessed as accumulation at G0/G1 phase at 5 times IC50 after 24 hrs by propidium iodide staining-based flow cytometry; assay type: functional; method in brief: as §1
[31] = tested on: Nucleic Acid; assay: Binding affinity to DNA (unknown origin) assessed as DNA intercalation by UV-visible spectrophotometry in presence of Zn2+; assay type: nucleic-acid assay
[32] = tested on: Candida albicans; assay: Antifungal activity against Candida albicans up to 200 uM after 24 to 48 hrs by broth microdilution method; assay type: functional, organism-based
[33] = tested on: Pseudomonas aeruginosa; assay: Antimicrobial activity against multidrug-resistant Pseudomonas aeruginosa A/16575 up to 200 uM after 24 to 48 hrs by broth microdilution method; assay type: functional, organism-based
[34] = tested on: Candida tropicalis; assay: Antifungal activity against Candida tropicalis up to 200 uM after 24 to 48 hrs by broth microdilution method; assay type: functional, organism-based
[35] = tested on: CCRF-CEM; assay: Induction of apoptosis in human CCRF-CEM cells assessed as apoptotic cells at IC50 after 24 hrs by propidium iodide staining-based flow cytometry; assay type: functional; method in brief: as §1
[36] = tested on: A549; assay: Selectivity index, ratio of IC50 for human MRC5 cells to IC50 for human A549 cells; assay type: functional
[37] = tested on: CCRF-CEM; assay: Induction of apoptosis in human CCRF-CEM cells assessed as inhibition of DNA synthesis at 5 times IC50 after 24 hrs by propidium iodide/BrdU staining by flow cytometry; assay type: functional; design: scale not given: the % may be the effect or the level left
[38] = tested on: CCRF-CEM; assay: Induction of apoptosis in human CCRF-CEM cells assessed as inhibition of DNA synthesis at IC50 after 24 hrs by propidium iodide/BrdU staining by flow cytometry; assay type: functional; design: scale not given: the % may be the effect or the level left
[39] = tested on: BJ; assay: Selectivity index, ratio of IC50 for human BJ cells to IC50 for human CEM-DNR cells; assay type: functional
[40] = tested on: CCRF-CEM; assay: Induction of apoptosis in human CCRF-CEM cells assessed as apoptotic cells at 5 times IC50 after 24 hrs by propidium iodide staining-based flow cytometry; assay type: functional; method in brief: as §1
[41] = tested on: HCT-116; assay: Selectivity index, ratio of IC50 for human MRC5 cells to IC50 for human p53-/- HCT116 cells; assay type: functional
[42] = tested on: Candida parapsilosis; assay: Antifungal activity against Candida parapsilosis up to 200 uM after 24 to 48 hrs by broth microdilution method; assay type: functional, organism-based

## O=C(N/N=C/c1ccccc1O)c1ccc2c3c(ccc2c1)N1Cc2c(ccc4cc(C(=O)N/N=C/c5ccccc5O)ccc24)N(C3)C1
[1]
  Activity: 19.09%
[2]
  Ratio IC50: 0.9
[3]
  Activity: inactive
[4]
  Activity: Active
[5]
  Activity: inactive
[6]
  IC50: 980 nM
[7]
  Activity: Not Active
[8]
  Activity: 37.75%
[9]
  Activity: 30.6%
[10]
  Activity: Active
[11]
  IC50: 580 nM
[12]
  Activity: inactive
[13]
  Activity: 50.31%
[14]
  Activity: inactive
[15]
  Ratio IC50: 0.6
[16]
  Activity: 83.92%
[17]
  Activity: Active
[18]
  IC50: 390 nM
[19]
  Activity: inactive
[20]
  Activity: Active
[21]
  Activity: Active
[22]
  Ratio IC50: 0.1
[23]
  Ratio IC50: 0.8
[24]
  Activity: Active
[25]
  Ratio IC50: 0.4
[26]
  Activity: inactive
[27]
  Ratio IC50: 1.7
[28]
  Activity: Not Active
[29]
  Activity: 18.92%
[30]
  Activity: 43.33%
[31]
  Activity: Active
[32]
  Activity: inactive
[33]
  Activity: inactive
[34]
  Activity: inactive
[35]
  Activity: 18.07%
[36]
  Ratio IC50: 0.3
[37]
  Activity: 5.94%
[38]
  Activity: 50.71%
[39]
  Ratio IC50: 0.1
[40]
  Activity: 50.23%
[41]
  Ratio IC50: 1.7
[42]
  Activity: inactive

## O=C(N/N=C/c1nccc2ccccc12)c1ccc2c3c(ccc2c1)N1Cc2c(ccc4cc(C(=O)N/N=C/c5nccc6ccccc56)ccc24)N(C3)C1
[1]
  Activity: 15.35%
[2]
  Ratio IC50: 172
[3]
  Activity: inactive
[4]
  Activity: Active
[5]
  Activity: inactive
[6]
  IC50: 18600 nM
[7]
  Activity: Not Active
[8]
  Activity: 39.87%
[9]
  Activity: 46.09%
[10]
  Activity: Active
[11]
  IC50: 820 nM
[12]
  Activity: inactive
[13]
  Activity: 38.56%
[14]
  Activity: inactive
[15]
  Ratio IC50: 121.9
[16]
  Activity: 16.94%
[17]
  Activity: Active
[18]
  IC50: 17700 nM
[19]
  Activity: inactive
[20]
  Activity: Active
[21]
  Activity: Active
[22]
  Ratio IC50: 15.9
[23]
  Ratio IC50: 5.7
[24]
  Activity: Active
[25]
  Ratio IC50: 9.9
[26]
  Activity: inactive
[27]
  Ratio IC50: 4
[28]
  Activity: Not Active
[29]
  Activity: 13.57%
[30]
  Activity: 46.56%
[31]
  Activity: Active
[32]
  Activity: inactive
[33]
  Activity: inactive
[34]
  Activity: inactive
[35]
  Activity: 8.4%
[36]
  Ratio IC50: 5.4
[37]
  Activity: 43.36%
[38]
  Activity: 52.93%
[39]
  Ratio IC50: 15.9
[40]
  Activity: 10.73%
[41]
  Ratio IC50: 4
[42]
  Activity: inactive
